Measured values from ChEMBL document CHEMBL2169863, “Discovery, structure-activity relationship, and biological evaluation of noninhibitory small molecule chaperones of glucocerebrosidase” (J Med Chem, 2012).
Active and inactive are the calls of the source.

Experiments:
[1] = target: Lysosomal alpha-glucosidase (Homo sapiens) (UniProt P10253); test: Activation of alpha-glucosidase using 4-MU-alpha-glucose as substrate
[2] = tested on: T1, Lysosomal acid glucosylceramidase (Homo sapiens), P04062 [N409S]; test: Activation of glucocerebrosidase N370S mutant in Gaucher patient spleen homogenates using 4-methylumbelliferone-Glc as substrate assessed as half-maximal activation concentration incubated for 5 mins prior to substrate addition measured after 30 to 45 mins by fluorimetric analysis; type: tissue-based
T1 sequence (whole entry): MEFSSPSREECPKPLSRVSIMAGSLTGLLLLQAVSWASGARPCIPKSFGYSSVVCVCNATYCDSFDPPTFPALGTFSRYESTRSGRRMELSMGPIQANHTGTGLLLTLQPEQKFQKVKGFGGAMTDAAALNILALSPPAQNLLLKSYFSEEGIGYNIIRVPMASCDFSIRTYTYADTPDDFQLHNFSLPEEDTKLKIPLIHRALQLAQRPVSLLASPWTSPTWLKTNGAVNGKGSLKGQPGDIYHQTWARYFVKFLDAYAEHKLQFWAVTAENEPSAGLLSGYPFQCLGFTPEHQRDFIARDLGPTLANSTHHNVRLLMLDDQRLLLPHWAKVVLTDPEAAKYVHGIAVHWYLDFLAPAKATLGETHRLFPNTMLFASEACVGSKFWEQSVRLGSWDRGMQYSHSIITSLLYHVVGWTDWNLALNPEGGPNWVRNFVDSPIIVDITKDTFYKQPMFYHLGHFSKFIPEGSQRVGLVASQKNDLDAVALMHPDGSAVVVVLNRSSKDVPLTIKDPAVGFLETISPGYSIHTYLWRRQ
Procedure, shortened: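 Spleen homogenate (27 μg final) in pH 5 citrate/phosphate buffer with KCl, NaCl, MgCl₂ and 0.01% Tween-20. Compound was titrated 0.5 nM to 58 μM and preincubated 5 min at room temperature. Reaction used 1 mM 4MU-Glc for 30−45 min at 37 °C and was stopped with NaOH/glycine pH 10. Read-out was fluorescence at Ex 365/Em 440 nm. AC₅₀ is the average of N = 2.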

[3] = Activation of alpha-galactosidase using 4-MU-alpha-galactose as substrate

Activity [1]	Activity [2]	Activity [3]	SMILES
inactive	4.11 µM	inactive	Cc1cc(C)n2ncc(C(=O)N[C@H]3CC[C@H](C(C)(C)C)CC3)c2n1
inactive	16.3 µM	inactive	Cc1cc(C)n2ncc(C(=O)Nc3ccccc3C)c2n1
inactive	inactive	inactive	Cc1cc(C)n2ncc(C(=O)NC(C)C)c2n1
inactive	8.19 µM	inactive	Cc1cc(-c2ccccc2)nc2c(C(=O)Nc3ccc4c(c3)CCC4)cnn12
inactive	inactive	inactive	Cc1cc(C)n2ncc(C(=O)Nc3cccc(C#N)c3)c2n1
inactive	8.19 µM	inactive	Cc1cc(C)n2ncc(C(=O)Nc3ccccc3)c2n1
inactive	inactive	inactive	Cc1cc(C)n2ncc(C(=O)Nc3ccncc3)c2n1
inactive	1.46 µM	inactive	Cc1cc(C)n2ncc(C(=O)Nc3ccc(C)c(C)c3)c2n1
inactive	18.3 µM	inactive	Cc1cc(C)n2ncc(C(=O)Nc3ccccc3Sc3ccccc3)c2n1
inactive	51.7 µM	inactive	Cc1cc(C)n2ncc(C(=O)NCc3ccco3)c2n1
inactive	6.51 µM	inactive	Cc1cccc(NC(=O)c2cnn3c(C)cc(C)nc23)c1
inactive	–	inactive	O=C(Nc1ccc2c(c1)CCC2)c1cnn2c(C(F)F)cc(C3CC3)nc12
inactive	8.19 µM	inactive	COc1ccc(NC(=O)c2cnn3c(C)cc(C)nc23)cc1
inactive	32.6 µM	inactive	Cc1cc(C)n2ncc(C(=O)NCC(C)C)c2n1
inactive	inactive	inactive	Cc1cc(C)n2ncc(C(=O)N3CCCC3)c2n1
inactive	2.31 µM	inactive	Cc1cc(C)n2ncc(C(=O)Nc3ccc(C(C)(C)C)cc3)c2n1
inactive	25.9 µM	inactive	Cc1cc(C)n2ncc(C(=O)Nc3cc(Cl)cc(Cl)c3)c2n1
inactive	10.3 µM	inactive	Cc1cc(C)n2ncc(C(=O)NC3CCCCC3)c2n1
inactive	inactive	inactive	CC(=O)Nc1cccc(NC(=O)c2cnn3c(C)cc(C)nc23)c1
inactive	12.9 µM	inactive	CCc1ccc(NC(=O)c2cnn3c(C)cc(-c4ccccc4)nc23)cc1
inactive	163 µM	inactive	CC(=O)c1ccc(NC(=O)c2cnn3c(C)cc(C)nc23)cc1
inactive	–	inactive	O=C(NC1CCCCC1)c1cnn2c(C(F)F)cc(C3CC3)nc12
inactive	25.9 µM	inactive	Cc1cc(C)n2ncc(C(=O)N[C@H]3CC[C@@H](C(C)(C)C)CC3)c2n1
inactive	inactive	inactive	COc1ccc(NC(=O)c2cnn3c(-c4ccccc4)cc(C)nc23)cc1

Activity [1]	Activity [2]	Activity [3]	SMILES
inactive	–	inactive	CCc1ccc(NC(=O)c2cnn3c(C(F)F)cc(C4CC4)nc23)cc1
inactive	inactive	inactive	CNC(=O)c1cnn2c(C)cc(C)nc12
inactive	inactive	inactive	Cc1ccc(NC(=O)c2cnn3c(-c4ccccc4)cc(C)nc23)cc1
inactive	1.63 µM	inactive	Cc1ccc(NC(=O)c2cnn3c(C)cc(C)nc23)cc1
inactive	inactive	inactive	COc1cc(NC(=O)c2cnn3c(C)cc(C)nc23)cc(OC)c1OC
inactive	51.7 µM	inactive	Cc1cc(C)n2ncc(C(=O)NCc3ccccc3)c2n1
inactive	inactive	inactive	Cc1cc(C)n2ncc(C(=O)Nc3ccc(S(C)(=O)=O)cc3)c2n1
inactive	inactive	inactive	COc1ccc(NC(=O)c2cnn3c(C)cc(C)nc23)cc1OC
inactive	13 µM	inactive	Cc1ccc(NC(=O)c2cnn3c(C)cc(C)nc23)c(C)c1
inactive	20.6 µM	inactive	Cc1cc(C)n2ncc(C(=O)Nc3ccc(C#N)cc3)c2n1
inactive	inactive	inactive	Cc1cc(-c2ccccc2)n2ncc(C(=O)Nc3ccc(Cl)c(Cl)c3)c2n1
inactive	–	inactive	Cc1cc(-c2ccccc2)nc2c(C(=O)Nc3ccc(Cl)c(Cl)c3)cnn12
inactive	6.51 µM	inactive	Cc1cc(C)n2ncc(C(=O)Nc3ccc4c(c3)OCO4)c2n1
inactive	inactive	inactive	Cc1cc(-c2ccccc2)n2ncc(C(=O)Nc3ccccc3Sc3ccccc3)c2n1
inactive	41.1 µM	inactive	Cc1cc(C)n2ncc(C(=O)Nc3cccc(C(F)(F)F)c3)c2n1
inactive	–	inactive	O=C(Nc1ccccc1Sc1ccccc1)c1cnn2c(C(F)(F)F)cc(C3CC3)nc12
inactive	10.3 µM	inactive	Cc1cc(C)n2ncc(C(=O)Nc3ccc4c(c3)OCCO4)c2n1
inactive	1.46 µM	inactive	COc1ccc(NC(=O)c2cnn3c(C)cc(C)nc23)cc1F
inactive	2.59 µM	inactive	Cc1cc(C)n2ncc(C(=O)Nc3ccc4c(c3)CCC4)c2n1
inactive	32.6 µM	inactive	CC(=O)c1cccc(NC(=O)c2cnn3c(C)cc(C)nc23)c1
inactive	inactive	inactive	CC(=O)Nc1ccc(NC(=O)c2cnn3c(C)cc(C)nc23)cc1
inactive	3.26 µM	inactive	CCc1ccc(NC(=O)c2cnn3c(C)cc(C)nc23)cc1
inactive	2.06 µM	inactive	COc1ccc(NC(=O)c2cnn3c(C)cc(C)nc23)cc1Cl
